Measured values published in ChEMBL document CHEMBL2384906, “Biological activity, design, synthesis and structure activity relationship of some novel derivatives of curcumin containing sulfonamides” (Eur J Med Chem, 2013).
Converted amounts (≈) assume the structure as drawn. The source made the active and inactive calls. No cut-off for these calls is given here.

What was measured:
Mus musculus = test: Antiinflammatory activity in mouse assessed as inhibition of carrageenan-induced increase in paw volume at 200 mg/kg administered 1 hr prior to carrageenan challenge measured after 3 hrs relative to control; type: functional
Summary of the method: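 Mice were fasted 2 h and placed in groups of five. Controls received saline i.p. Phenylbutazone was given at 100 mg/kg i.p., curcumin at 200 mg/kg i.p., and derivatives at 200 mg/kg. After 1 h, 0.1 mL of 1% carrageenan in saline was injected subplantar into the right hind paw. Paw volume was followed by plethysmometer for 3 h, and % inhibition was calculated as (Vc − Vt)/Vc × 100.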

HCT-116 = test: Cytotoxicity against human HCT116 cells after 24 hrs by MTT assay; type: functional, cell-based
Summary of the method: (§1)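 The MTT assay seeded 5 × 10⁴ cells per well and grew them 24 h in RPMI 1640 with compound at 2.5–200 µM. Medium without cells was the blank and adriamycin the positive control. MTT was added for 4 h at 37 °C, formazan was solubilised, and absorbance was read at 570 nm. IC50 is the concentration that cuts viability 50% against untreated cells.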

QG-56 = test: Cytotoxicity against human QG56 cells after 24 hrs by MTT assay; type: functional, cell-based; summary of the method: as §1
HeLa = test: Cytotoxicity against human HeLa cells after 24 hrs by MTT assay; type: functional, cell-based; summary of the method: as §1
HepG2 = test: Cytotoxicity against human HepG2 cells after 24 hrs by MTT assay; type: functional, cell-based; summary of the method: as §1
Trichoderma viride [1] = test: Antifungal activity against Trichoderma viride MTCC 1107 after 48 hrs; type: functional; conditions: MTCC 1107, 48 h
Trichoderma viride [2] = test: Antifungal activity against Trichoderma viride MTCC 1107 assessed as zone of inhibition at 20 uM after 48 hrs by disc diffusion method; type: functional; conditions: MTCC 1107, 48 h, read-out: IZ
Summary of the method: (§2)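 Spores from 4-day potato dextrose agar cultures, suspended in sterile water at 1.5 × 10⁵ CFU/mL. 0.2 mL was spread on potato dextrose agar. 5 mm filter-paper discs soaked with test compound were laid on the lawn. Incubation was 48 h at 28 °C, then the inhibition zone was measured in mm. Fluconazole was the positive control and acetone the negative control.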

Trichoderma viride [3] = test: Antifungal activity against Trichoderma viride MTCC 1107 assessed as zone of inhibition at 40 uM after 48 hrs by disc diffusion method; type: functional; conditions: MTCC 1107, 48 h, read-out: IZ; summary of the method: as §2
Trichoderma viride [4] = test: Antifungal activity against Trichoderma viride MTCC 1107 assessed as zone of inhibition at 80 uM after 48 hrs by disc diffusion method; type: functional; conditions: MTCC 1107, 48 h, read-out: IZ; summary of the method: as §2
Curvularia lunata [5] = test: Antifungal activity against Curvularia lunata MTCC 581 after 48 hrs; type: functional; conditions: MTCC 581, 48 h
Curvularia lunata [6] = test: Antifungal activity against Curvularia lunata MTCC 581 assessed as zone of inhibition at 20 uM after 48 hrs by disc diffusion method; type: functional; conditions: MTCC 581, 48 h, read-out: IZ; summary of the method: as §2
Curvularia lunata [7] = test: Antifungal activity against Curvularia lunata MTCC 581 assessed as zone of inhibition at 40 uM after 48 hrs by disc diffusion method; type: functional; conditions: MTCC 581, 48 h, read-out: IZ; summary of the method: as §2
Aspergillus flavus [8] = test: Antifungal activity against Aspergillus flavus MTCC 1021 after 48 hrs; type: functional; conditions: MTCC 1021, 48 h
Curvularia lunata [9] = test: Antifungal activity against Curvularia lunata MTCC 581 assessed as zone of inhibition at 80 uM after 48 hrs by disc diffusion method; type: functional; conditions: MTCC 581, 48 h, read-out: IZ; summary of the method: as §2
Aspergillus flavus [10] = test: Antifungal activity against Aspergillus flavus MTCC 1021 assessed as zone of inhibition at 20 uM after 48 hrs by disc diffusion method; type: functional; summary of the method: as §2
Aspergillus flavus [11] = test: Antifungal activity against Aspergillus flavus MTCC 1021 assessed as zone of inhibition at 40 uM after 48 hrs by disc diffusion method; type: functional; conditions: MTCC 1021, 48 h, read-out: IZ; summary of the method: as §2
Aspergillus flavus [12] = test: Antifungal activity against Aspergillus flavus MTCC 1021 assessed as zone of inhibition at 80 uM after 48 hrs by disc diffusion method; type: functional; conditions: MTCC 1021, 48 h, read-out: IZ; summary of the method: as §2
Aspergillus niger [13] = test: Antifungal activity against Aspergillus niger MTCC 1108 after 48 hrs; type: functional; conditions: MTCC 1108, 48 h
Aspergillus niger [14] = test: Antifungal activity against Aspergillus niger MTCC 1108 assessed as zone of inhibition at 20 uM after 48 hrs by disc diffusion method; type: functional; summary of the method: as §2
Aspergillus niger [15] = test: Antifungal activity against Aspergillus niger MTCC 1108 assessed as zone of inhibition at 40 uM after 48 hrs by disc diffusion method; type: functional; conditions: MTCC 1108, 48 h, read-out: IZ; summary of the method: as §2
Aspergillus niger [16] = test: Antifungal activity against Aspergillus niger MTCC 1108 assessed as zone of inhibition at 80 uM after 48 hrs by disc diffusion method; type: functional; conditions: MTCC 1108, 48 h, read-out: IZ; summary of the method: as §2
Escherichia coli [17] = test: Antimicrobial activity against Escherichia coli ATCC 35218 after 24 hrs by broth micro serial dilution method; type: functional; conditions: ATCC 35218, 24 h
Summary of the method: (§3)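 This was broth microdilution in autoclaved Mueller-Hinton broth. 150 µL of compound per well was serially diluted […], and 50 µL of test organism was added. Plates were incubated 24 h at 37 °C and optical density was read.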

Escherichia coli [18] = test: Antimicrobial activity against Escherichia coli ATCC 35218 assessed as diameter of inhibition zone at 20 uM after 24 hrs by Kirby -Baur disc diffusion method; type: functional; conditions: ATCC 35218, 24 h, read-out: DIZ
Summary of the method: (§4)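 Kirby-Bauer disc diffusion was used. Acetone stocks (160 µM) were serially doubled down to 80, 40 and 20 µM. 4 µL of each went onto 5 mm sterile paper discs, which were dried 30 min at 50 °C. Inoculum was 1.5 × 10⁸ CFU/mL diluted to 3 × 10² CFU/mL, and 50 µL was spread on Mueller-Hinton agar. After 24 h at 37 °C the inhibition-zone diameter was measured. Ciprofloxacin served as positive control.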

Escherichia coli [19] = test: Antimicrobial activity against Escherichia coli ATCC 35218 assessed as diameter of inhibition zone at 40 uM after 24 hrs by Kirby -Baur disc diffusion method; type: functional; conditions: ATCC 35218, 24 h, read-out: DIZ; summary of the method: as §4
Escherichia coli [20] = test: Antimicrobial activity against Escherichia coli ATCC 35218 assessed as diameter of inhibition zone at 80 uM after 24 hrs by Kirby -Baur disc diffusion method; type: functional; conditions: ATCC 35218, 24 h, read-out: DIZ; summary of the method: as §4
Pseudomonas aeruginosa [21] = test: Antimicrobial activity against Pseudomonas aeruginosa ATCC 15499 after 24 hrs by broth micro serial dilution method; type: functional; conditions: ATCC 15499, 24 h; summary of the method: as §3
Pseudomonas aeruginosa [22] = test: Antimicrobial activity against Pseudomonas aeruginosa ATCC 15499 assessed as diameter of inhibition zone at 20 uM after 24 hrs by Kirby -Baur disc diffusion method; type: functional; conditions: ATCC 15499, 24 h, read-out: DIZ; summary of the method: as §4
Pseudomonas aeruginosa [23] = test: Antimicrobial activity against Pseudomonas aeruginosa ATCC 15499 assessed as diameter of inhibition zone at 40 uM after 24 hrs by Kirby -Baur disc diffusion method; type: functional; conditions: ATCC 15499, 24 h, read-out: DIZ; summary of the method: as §4
Pseudomonas aeruginosa [24] = test: Antimicrobial activity against Pseudomonas aeruginosa ATCC 15499 assessed as diameter of inhibition zone at 80 uM after 24 hrs by Kirby -Baur disc diffusion method; type: functional; conditions: ATCC 15499, 24 h, read-out: DIZ; summary of the method: as §4
Salmonella typhi [25] = test: Antimicrobial activity against Salmonella typhi ATCC 23564 after 24 hrs by broth micro serial dilution method; type: functional, Salmonella enterica subsp. enterica serovar Typhi; conditions: Salmonella enterica, ATCC 23564, 24 h
Salmonella typhi [26] = test: Antimicrobial activity against Salmonella typhi ATCC 23564 assessed as diameter of inhibition zone at 20 uM after 24 hrs by Kirby -Baur disc diffusion method; type: functional, Salmonella enterica subsp. enterica serovar Typhi; conditions: Salmonella enterica, ATCC 23564, 24 h; read-out: DIZ
Salmonella typhi [27] = test: Antimicrobial activity against Salmonella typhi ATCC 23564 assessed as diameter of inhibition zone at 40 uM after 24 hrs by Kirby -Baur disc diffusion method; type: functional, Salmonella enterica subsp. enterica serovar Typhi; conditions: Salmonella enterica, ATCC 23564, 24 h; read-out: DIZ
Salmonella typhi [28] = test: Antimicrobial activity against Salmonella typhi ATCC 23564 assessed as diameter of inhibition zone at 80 uM after 24 hrs by Kirby -Baur disc diffusion method; type: functional, Salmonella enterica subsp. enterica serovar Typhi; conditions: Salmonella enterica, ATCC 23564, 24 h; read-out: DIZ
Bacillus cereus [29] = test: Antimicrobial activity against Bacillus cereus MTCC 7350 after 24 hrs by broth micro serial dilution method; type: functional; conditions: MTCC 7350, 24 h; summary of the method: as §3
Bacillus cereus [30] = test: Antimicrobial activity against Bacillus cereus MTCC 7350 assessed as diameter of inhibition zone at 20 uM after 24 hrs by Kirby -Baur disc diffusion method; type: functional; conditions: MTCC 7350, 24 h, read-out: DIZ; summary of the method: as §4
Bacillus cereus [31] = test: Antimicrobial activity against Bacillus cereus MTCC 7350 assessed as diameter of inhibition zone at 40 uM after 24 hrs by Kirby -Baur disc diffusion method; type: functional; conditions: MTCC 7350, 24 h, read-out: DIZ; summary of the method: as §4
Bacillus cereus [32] = test: Antimicrobial activity against Bacillus cereus MTCC 7350 assessed as diameter of inhibition zone at 80 uM after 24 hrs by Kirby -Baur disc diffusion method; type: functional; conditions: MTCC 7350, 24 h, read-out: DIZ; summary of the method: as §4
Staphylococcus aureus [33] = test: Antimicrobial activity against Staphylococcus aureus ATCC 11632 after 24 hrs by broth micro serial dilution method; type: functional; conditions: ATCC 11632, 24 h; summary of the method: as §3
Staphylococcus aureus [34] = test: Antimicrobial activity against Staphylococcus aureus ATCC 11632 assessed as diameter of inhibition zone at 20 uM after 24 hrs by Kirby -Baur disc diffusion method; type: functional; conditions: ATCC 11632, 24 h, read-out: DIZ; summary of the method: as §4
Staphylococcus aureus [35] = test: Antimicrobial activity against Staphylococcus aureus ATCC 11632 assessed as diameter of inhibition zone at 40 uM after 24 hrs by Kirby -Baur disc diffusion method; type: functional; conditions: ATCC 11632, 24 h, read-out: DIZ; summary of the method: as §4
Staphylococcus aureus [36] = test: Antimicrobial activity against Staphylococcus aureus ATCC 11632 assessed as diameter of inhibition zone at 80 uM after 24 hrs by Kirby -Baur disc diffusion method; type: functional; conditions: ATCC 11632, 24 h, read-out: DIZ; summary of the method: as §4

COc1cc(/C=C/C(CC(/C=C/c2ccc(O)c(OC)c2)=N/c2ccc(S(=O)(=O)Nc3ccccn3)cc2)=N\c2ccc(S(=O)(=O)Nc3ccccn3)cc2)ccc1O
inhibition in vivo at 200 mg/kg (Mus musculus): 9.6% | IC50 (HCT-116): 50 µM | IC50 (QG-56): 100 µM | IC50 (HeLa): 50 µM | IC50 (HepG2): 100 µM | MIC (Trichoderma viride [1]): 20 µM (≈ 16.6 µg/mL) | zone of inhibition at 20 µM (Trichoderma viride [2]): 10 mm | zone of inhibition at 40 µM (Trichoderma viride [3]): 13 mm | zone of inhibition at 80 µM (Trichoderma viride [4]): 17 mm | MIC (Curvularia lunata [5]): 80 µM (≈ 66.5 µg/mL) | zone of inhibition at 20 µM (Curvularia lunata [6]): 9 mm | zone of inhibition at 40 µM (Curvularia lunata [7]): 9 mm | MIC (Aspergillus flavus [8]): > 80 µM | zone of inhibition at 80 µM (Curvularia lunata [9]): 12 mm | inhibition zone (IZ) (Aspergillus flavus [10]): inactive | zone of inhibition at 40 µM (Aspergillus flavus [11]): 9 mm | zone of inhibition at 80 µM (Aspergillus flavus [12]): 11 mm | MIC (Aspergillus niger [13]): 80 µM (≈ 66.5 µg/mL) | inhibition zone (IZ) (Aspergillus niger [14]): inactive | zone of inhibition at 40 µM (Aspergillus niger [15]): 9 mm | zone of inhibition at 80 µM (Aspergillus niger [16]): 12 mm | MIC (Escherichia coli [17]): 40 µM (≈ 33.2 µg/mL) | zone of inhibition at 20 µM (Escherichia coli [18]): 12 mm | zone of inhibition at 40 µM (Escherichia coli [19]): 16 mm | zone of inhibition at 80 µM (Escherichia coli [20]): 17 mm | MIC (Pseudomonas aeruginosa [21]): 40 µM (≈ 33.2 µg/mL) | zone of inhibition at 20 µM (Pseudomonas aeruginosa [22]): 13 mm | zone of inhibition at 40 µM (Pseudomonas aeruginosa [23]): 16 mm | zone of inhibition at 80 µM (Pseudomonas aeruginosa [24]): 18 mm | MIC (Salmonella typhi [25]): 40 µM (≈ 33.2 µg/mL) | zone of inhibition at 20 µM (Salmonella typhi [26]): 12 mm | zone of inhibition at 40 µM (Salmonella typhi [27]): 17 mm | zone of inhibition at 80 µM (Salmonella typhi [28]): 19 mm | MIC (Bacillus cereus [29]): 40 µM (≈ 33.2 µg/mL) | zone of inhibition at 20 µM (Bacillus cereus [30]): 10 mm | zone of inhibition at 40 µM (Bacillus cereus [31]): 15 mm | zone of inhibition at 80 µM (Bacillus cereus [32]): 18 mm | MIC (Staphylococcus aureus [33]): 40 µM (≈ 33.2 µg/mL) | zone of inhibition at 20 µM (Staphylococcus aureus [34]): 13 mm | zone of inhibition at 40 µM (Staphylococcus aureus [35]): 17 mm | zone of inhibition at 80 µM (Staphylococcus aureus [36]): 19 mm
